Sampled rows, rich in hits. Any-hit rate of the full collection: about 5.8%.
KDM4C inh: inhibitors of human demethylase GASC-1 KDM4C. GST-KDM4C 2-372, H3K9me3 peptide, LANCE TR-FRET. inhibition, % at 12.5 µM. 96,000 tested, 0.15% active. AID 720574;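 active means mean replicate inhibition above about 25%, with at least 55% of replicates also reaching it, limit read from the data, passing the limit was not always enough; inconclusive means only one of those two conditions met; inactive means neither condition met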
Target sequence (Q9H3R0 2-372 limits assumed): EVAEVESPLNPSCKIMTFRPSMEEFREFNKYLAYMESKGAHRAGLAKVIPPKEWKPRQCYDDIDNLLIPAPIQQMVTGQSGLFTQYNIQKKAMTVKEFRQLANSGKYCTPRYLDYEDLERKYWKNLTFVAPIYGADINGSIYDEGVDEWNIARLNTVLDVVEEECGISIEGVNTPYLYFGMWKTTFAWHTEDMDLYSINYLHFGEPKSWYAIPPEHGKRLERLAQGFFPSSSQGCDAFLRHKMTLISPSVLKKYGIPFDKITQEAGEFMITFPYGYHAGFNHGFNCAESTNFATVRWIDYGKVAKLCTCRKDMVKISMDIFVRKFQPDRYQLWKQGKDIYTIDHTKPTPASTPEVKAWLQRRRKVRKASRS
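Material: N-terminal GST-fused human GASC-1 (KDM4C) fragment, residues 2-372. Input: 10 nM enzyme. Incubation: enzyme reaction 30 min, then detection 60 min, both room temperature. Doses: one test concentration per compound. Read-out basis: inhibition from TR-FRET ratio decrease. Detection: LANCE TR-FRET, excitation 340 nm, emissions 618 and 671 nm.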
IDH1 R132H inh: IDH1 R132H (human) inhibition | O75874 | inhibition, % at 10 µM | 70,000 tested, 0.18% active | IDH1 R132H reductase, diaphorase/resazurin fluorescence, 60 min; in the data active means inhibition above about 34%; inconclusive means no clear call, values can overlap the other calls; inactive means below about 11%;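 further: 0% = DMSO and 100% = no enzyme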
Pf Dd2 inh: P. falciparum Dd2 growth inhibition. AID 1159554. SYBR Green, 72 h; hits give low values. 94,000 tested, 2.3% active. activity change, % at 10 µM; in the data active means activity change below about -80%; inconclusive means no clear call, values can overlap the other calls
T cruzi growth-1: inhibitors of T. cruzi proliferation; inhibition, % at 8.34 µM; 77,000 tested, 5.9% active; T. cruzi beta-gal in NIH3T3, GalScreen luminescence, 90 h; AID 624255;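 active means mean inhibition above about 93%, with at least 55% of replicates each passing it, limit read from the data, passing the limit was not always enough; inconclusive means only one of those two conditions holds; inactive means neither condition holds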
T cruzi growth-2: blocks T. cruzi growth in NIH3T3 host cells; AID 651739; 5,600 tested, 72% active; T. cruzi beta-gal in NIH3T3, GalScreen luminescence, 90 h; inhibition, % at 8.35 µM; shares compounds with T cruzi growth-1;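 active means mean replicate inhibition above about 95% and at least 55% of replicates individually reaching it, limit read from the data; inconclusive means only one of the two criteria is met; inactive means neither criterion is met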
T cruzi growth-3: Trypanosoma cruzi proliferation inhibition | 5,600 tested, 21% active | T. cruzi beta-gal in NIH3T3, GalScreen luminescence, 90 h | AID 651740 | shares compounds with T cruzi growth-1 | inhibition, % at 2.09 µM;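 active means mean inhibition above about 95%, with at least 55% of replicates also reaching it, limit read from the data; inconclusive means meets just one of the two conditions; inactive means meets neither condition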;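 further: plate controls were neutral control median for no effect and positive control median for full effect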
3T3 cytotox: kills mouse NIH/3T3 fibroblasts; shares compounds with T cruzi growth-1; NIH/3T3 viability, CellTiter-Glo ATP luminescence, 90 h; cytotoxicity (signal decrease), % at 8.35 µM; 5,600 tested, 14% active;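 active means mean signal decrease across replicates above about 35% based on untreated-well scatter, with enough replicates individually passing, limit read from the data; inconclusive means no rule stated though some were filed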;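 further: 0% = median of neutral control wells and 100% = median of positive control wells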
3T3 cytotox 2: NIH/3T3 (mouse) viability loss | inhibition, % at 24.9 µM | 5,600 tested, 56% active | AID 651744 | shares compounds with T cruzi growth-1 | NIH/3T3 viability, CellTiter-Glo ATP luminescence, 90 h;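 active means mean loss of cell viability signal at or above a set limit, and enough replicates individually reaching it; inconclusive means meets only the mean limit or only the replicate share; inactive means meets neither condition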;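 further: 0% = median of neutral control wells and 100% = median of positive control wells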
* marks the source's active call; other numbers are inactive results; ? = inconclusive; nt = no result shown.

SMILES | KDM4C inh | IDH1 R132H inh | Pf Dd2 inh | T cruzi growth-1 | T cruzi growth-2 | T cruzi growth-3 | 3T3 cytotox | 3T3 cytotox 2
C[C@@H]1CN([C@@H](C)CO)C(=O)Cc2cc(N(C)C)ccc2O[C@H]1CN(C)Cc1ccc(Oc2ccccc2)cc1 | 7.5 | 0.1 | 4.9 | 111.3* | 91.2 | 114.7* | 7.4 | 105.5*
CCCC#Cc1ccc([C@H]2[C@@H](CO)N3CCCCN(Cc4cccnc4)C[C@@H]23)cc1 | 1.1 | nt | -57.2 | 109.5* | 100.9* | 83.5 | 42.6* | 78.3*
C[C@H](CO)N1C[C@H](C)[C@H](CN(C)S(=O)(=O)c2ccccc2)OCCCC[C@H](C)Oc2ccc(NC(=O)Nc3cccc4ccccc34)cc2C1=O | -1.1 | 3.1 | -44.6 | 90.2 | nt | nt | nt | nt
CC(C)C(NS(=O)(=O)c1ccccc1F)C(=O)O (centres undefined) | nt | -0.3 | nt | nt | nt | nt | nt | nt
CCS(=O)(=O)N1CC2(C1)CN(S(=O)(=O)c1ccc(C)cc1)[C@@H](CO)c1[nH]c3cc(OC)ccc3c12 | 0.3 | nt | -77.0 | nt | nt | nt | nt | nt
COc1cccc(-c2ccc([C@H]3[C@H](CO)N4CCCCN(C(=O)c5ccc6c(c5)OCO6)C[C@@H]34)cc2)c1 | -1.6 | nt | 0.3 | 109.4* | 101.5* | 44.6 | 39.8* | 72.4*
COC(=O)c1cc(OC)c(OC)cc1NC(=O)COc1cc(Cl)c(Cl)cc1Cl | nt | -0.2 | nt | nt | nt | nt | nt | nt
CN(C)C(=O)c1cccc(-c2ccc3c(c2)[C@H]2[C@H](CCN2C(=O)C2CCOCC2)[C@@H](CO)N3)c1 | -0.1 | nt | 7.0 | ? | 98.6* | 31.5 | -39.3 | -8.9
N#Cc1ccc(-c2ccc3c(c2)[C@H]2[C@H](CCN2C(=O)C2CCC2)[C@@H](CO)N3)cc1 | -2.2 | nt | -54.5 | nt | nt | nt | nt | nt
CC(=O)Nc1ccc(C(=O)CSc2cc(C)c3ccccc3n2)cc1 | nt | -0.9 | nt | nt | nt | nt | nt | nt
C[C@@H]1CCCCO[C@H](CN(C)C(=O)C2CCCCC2)[C@@H](C)CN([C@H](C)CO)C(=O)c2cc(NC(=O)Nc3cccc4ccccc34)ccc2O1 | 16.9 | -0.7 | -56.5 | ? | 101.6* | 7.1 | -1.0 | -37.6
C[C@@H]1CN([C@@H](C)CO)C(=O)c2cc(NC(=O)Nc3cccc4ccccc34)ccc2O[C@H]1CN(C)Cc1ccc(C(F)(F)F)cc1 | -0.5 | nt | 8.7 | 96.4* | 106.2* | 77.5 | 21.1 | 21.0
O=C(Nc1cccc(F)c1)N1CCCCN2[C@H](CO)[C@H](c3ccc(-c4ccncc4)cc3)[C@@H]2C1 | 0.8 | nt | -22.8 | 107.8* | 99.6* | 37.8 | 6.9 | 8.4
COc1ccc(C#Cc2ccc3c(c2)O[C@H](CN(C)C(=O)Nc2cccc(OC)c2)[C@H](C)CN([C@@H](C)CO)S3(=O)=O)cc1 | -2.7 | nt | -86.4* | 116.5* | 111.0* | 104.3* | 12.7 | 9.0
C[C@@H]1CN([C@@H](C)CO)C(=O)c2c(c3ccccc3n2C)-c2ccccc2CO[C@@H]1CN(C)S(C)(=O)=O | -0.2 | 0.8 | -19.2 | 39.9 | nt | nt | nt | nt
CC(C)(C)NC(=O)Cn1cc(C(=O)c2ccco2)c2ccccc21 | nt | 0.1 | nt | nt | nt | nt | nt | nt
C[C@@H]1CN([C@@H](C)CO)C(=O)c2cc(/C=C/c3ccccc3)cnc2O[C@@H]1CN(C)Cc1ccncc1 | -2.2 | 0.0 | -25.9 | 67.7 | nt | nt | nt | nt
COc1ccc(-n2c(SCC(=O)Nc3ccc(Cl)cc3Cl)nnc2-c2ccccc2)cc1 | nt | 0.2 | nt | nt | nt | nt | nt | nt
O=C(CSc1nnnn1-c1cccc(C(=O)O)c1)Nc1ccccc1F | nt | 0.1 | nt | nt | nt | nt | nt | nt
COc1ccc(S(=O)(=O)Nc2ccc3c(c2)C(=O)N([C@H](C)CO)C[C@H](C)[C@@H](CN(C)C(=O)Nc2ccc(C(F)(F)F)cc2)OCCCC[C@H](C)O3)cc1 | nt | nt | -72.1 | 101.3* | 108.9* | 115.6* | 10.3 | 13.1
C[C@H](CO)N1C[C@H](C)[C@@H](CN(C)S(=O)(=O)c2ccccc2)OCCCC[C@H](C)Oc2ccc(NC(=O)Nc3ccc(C(F)(F)F)cc3)cc2C1=O | 0.2 | 1.5 | -43.0 | 87.2 | nt | nt | nt | nt
C[C@@H]1CCCCO[C@@H](CN(C)Cc2ccc(Cl)c(Cl)c2)[C@H](C)CN([C@@H](C)CO)C(=O)c2cc(NC(=O)Nc3cccc4ccccc34)ccc2O1 | -1.0 | nt | -48.2 | 125.5* | 109.9* | 112.0* | 16.5 | 1.1
